Compounds with a hit are over-represented: about 0.59% of the library has one in this group of screens.
V1R ag counter: agonists of human V1a receptor, primary screen, counter-screen for OXTR agonist project, fluorescence, CHO-V1R cells; AID 2797, 2010; Fluo-8 calcium fluorescence, agonist mode; 0% DMSO, 100% 3 nM vasopressin; activation, % at 3 µM; 0.25% of 320,000 active;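 active = activation above the mean activation of all tested compounds plus 3 SD, per screening run, cut at about 20% in these data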;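 also: signal is peak over basal fluorescence ratio across a 100 second FLIPR read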
OXTR potentiator: human OXTR potentiators, primary screen, fluorescence, CHO-OTR cells, Fluo-8 calcium; Oxytocin receptor (Homo sapiens), P30559; Fluo-8 calcium fluorescence, potentiator mode; 0% = oxytocin EC15, 100% = EC100; activation, % at 3 µM; 0.061% of 320,000 active;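 active = activation above that plate's cutoff, the mean activation of tested compounds plus 3 SD, cut at about 6.6% in these data, passing the limit was not always enough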;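 also: 100% uses oxytocin at 75 nM as the full agonist control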
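Assay system: CHO cell line stably expressing human OTR. Reagent: EC15 oxytocin agonist. Dosing: single dose, 3.0 µM nominal final compound concentration. Timing: compound 6 min at room temperature before oxytocin, 100 s read. Signal: kinetic Fluo-8 calcium fluorescence. Controls: oxytocin EC15 low and EC100 high.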
OXTR ag: human OXTR agonists, primary screen, fluorescence, CHO-OTR cells, Fluo-8 calcium; Oxytocin receptor (Homo sapiens), P30559; Fluo-8 calcium fluorescence; normalized: DMSO 0%, oxytocin 100%; activation, % at 3 µM; 0.32% of 320,000 active;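 active = activation above the mean of all tested compounds plus 3 SD, cutoff set per screening run, cut at about 20% in these data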;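 also: peak over basal fluorescence ratio from a 100 s FLIPR kinetic read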
zfTRPN1 agonist: zebrafish TRPN1 channel agonists, primary screen, cell-based, HEK293, calcium fluorescence; 0.18% of 220,000 active; HEK293 zebrafish TRPN1-YFP, Fluo-8 calcium fluorescence; 100% = response to 87 µM carbachol; AID 1424, 2008; activation, % at 3 µM;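 active = activation above its plate's cutoff, the mean activation of test wells on that plate plus 3 SD, cut at about 19% in these data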;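 also: 0% = DMSO alone and 100% = 87 µM carbachol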
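Material: zebrafish TRPN1-YFP in HEK293 cells; Doses: single test compound dose, 3 µM nominal, 0.3% DMSO; Timing: dye loading 1 h at 37 °C, then 30 min room temperature; Technique: intracellular calcium fluorescence with Fluo-8; Benchmarks: high carbachol 87 µM, low DMSO alone.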
TRPML3 agonist: human TRPML3 channel agonists, primary screen, cell-based, HEK293 TRPML3-YFP, Fluo-8 calcium fluorescence, 3 µM | 0.29% of 220,000 active | 100% = the carbachol control signal | activation, % at 3 µM | Mucolipin-3 (Homo sapiens), Q8TDD5 | AID 1448, 2008;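 active = activation above its plate's cutoff, the mean activation of the plate's test wells plus 3 SD, cut at about 12% in these data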;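 also: 0% = DMSO only wells and 100% = carbachol wells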
Target sequence (Q8TDD5 whole entry, looked up): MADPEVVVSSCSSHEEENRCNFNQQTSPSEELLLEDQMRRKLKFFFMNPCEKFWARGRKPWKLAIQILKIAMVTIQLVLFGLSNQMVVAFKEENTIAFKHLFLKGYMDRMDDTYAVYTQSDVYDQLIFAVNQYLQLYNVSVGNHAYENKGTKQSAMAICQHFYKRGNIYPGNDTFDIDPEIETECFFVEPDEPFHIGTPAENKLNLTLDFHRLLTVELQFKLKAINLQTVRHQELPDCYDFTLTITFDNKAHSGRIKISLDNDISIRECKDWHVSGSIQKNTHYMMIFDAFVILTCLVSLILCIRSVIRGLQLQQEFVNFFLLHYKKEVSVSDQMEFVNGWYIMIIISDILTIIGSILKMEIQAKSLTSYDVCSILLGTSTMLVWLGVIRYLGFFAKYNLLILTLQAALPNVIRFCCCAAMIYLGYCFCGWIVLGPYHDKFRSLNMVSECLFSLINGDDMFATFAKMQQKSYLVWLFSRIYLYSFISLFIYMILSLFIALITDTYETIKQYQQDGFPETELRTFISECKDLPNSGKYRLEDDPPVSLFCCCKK
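system = HEK293 cells stably carrying human TRPML3-YFP | doses = one concentration, 3 µM nominal, 0.3% DMSO | timing = dye loading 1 h 37 °C then 30 min ambient, 125 s read | detection = Fluo-8 calcium dye fluorescence, ex 470-495, em 515-575 nm | benchmarks = high control carbachol 87 µM, low control DMSO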
OXTR pot cf: human OXTR potentiators, confirmation, fluorescence, CHO-OTR cells, triplicate; 180 tested, under 10 active; Fluo-8 calcium fluorescence, potentiation; scaled from low-dose to maximal oxytocin; activation, % at 3 µM; shares compounds with OXTR potentiator;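 active = mean percent activation over triplicates above a cutoff set from solvent-only control plates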;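 also: compounds tested in the presence of an EC15 dose of oxytocin; 0% = EC15 oxytocin with DMSO and 100% = EC100 oxytocin with DMSO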
The depositor's hits bear a star.

How did COc1ccc(-c2ccc3c(c2)c(-c2cccs2)c(-c2cc(OC)cc(OC)c2)n3C)cc1 do in these assays?
V1R ag counter: -1; OXTR potentiator: -2; OXTR ag: 2

Results for Cc1cc(C)c2c(=O)n(CC(=O)NC3CCCC3)sc2n1 ?
V1R ag counter: 4; OXTR potentiator: -2; OXTR ag: 4; zfTRPN1 agonist: 0; TRPML3 agonist: 1

Results for CCOC(=O)c1c(C)nc2c(c1-c1cc(OC)c(OC)c(OC)c1)C(=O)c1ccccc1-2 ?
V1R ag counter: -1; OXTR potentiator: 11*; OXTR ag: -2; zfTRPN1 agonist: -2; TRPML3 agonist: 0; OXTR pot cf: -8

How did CN(C)CC(O)COC(c1ccccc1)c1ccccc1 (stereo not drawn) do in these assays?
V1R ag counter: 3; OXTR potentiator: 11*; OXTR ag: 1; zfTRPN1 agonist: 0; TRPML3 agonist: 1; OXTR pot cf: 1

What do the screens show for `O=P(c1ccccc1)(c1ccccc1)c1ccc(O)cc1`?
V1R ag counter: 0; OXTR potentiator: -10; OXTR ag: 1

Results for Cn1cc(CN2CCCC(C(=O)Nc3cccc(-c4cc5ccccc5[nH]4)c3)C2)cn1 (stereo not drawn) ?
V1R ag counter: 5; OXTR potentiator: -14; OXTR ag: 8

How did CCCOc1ccc(-c2c(C(=O)N/N=C/c3ccc(C)cc3)nnn2-c2nonc2N)cc1 do in these assays?
V1R ag counter: 1; OXTR potentiator: 22*; OXTR ag: 1; zfTRPN1 agonist: 1; TRPML3 agonist: 1; OXTR pot cf: 3

How did COCCOc1ccc(C(F)(F)F)cc1NC(=O)c1ccccc1 do in these assays?
V1R ag counter: -1; OXTR potentiator: 14*; OXTR ag: -2; zfTRPN1 agonist: 0; TRPML3 agonist: 1; OXTR pot cf: -2

How did Cc1cccnc1Nc1ncnc(N)c1[N+](=O)[O-] do in these assays?
V1R ag counter: 1; OXTR potentiator: 11*; OXTR ag: 1; zfTRPN1 agonist: 0; TRPML3 agonist: 0; OXTR pot cf: -4

What do the screens show for `O=C(NC(Cc1cccc(F)c1)C(=O)O)C1CCCCC1` (stereo not drawn)?
V1R ag counter: 1; OXTR potentiator: 8.1*; OXTR ag: 1; OXTR pot cf: -10

How did Cc1ccc(-n2nc(C(=O)c3ccccc3)n3c(=O)c(Cc4ccccc4)nnc23)cc1 do in these assays?
V1R ag counter: -2; OXTR potentiator: 9.9*; OXTR ag: -1; zfTRPN1 agonist: 1; TRPML3 agonist: 1; OXTR pot cf: 0

What do the screens show for `COC(=O)c1ccc(NS(=O)(=O)c2ccc(-c3cc(C)no3)s2)cc1`?
V1R ag counter: 2; OXTR potentiator: -11; OXTR ag: 2

Results for CC(C)(C)NC(=O)NC(=O)COC(=O)CNS(=O)(=O)/C=C/c1ccccc1 ?
V1R ag counter: 3; OXTR potentiator: -8; OXTR ag: 2; zfTRPN1 agonist: 2; TRPML3 agonist: 1

Results for COc1ccc(NC(=O)Cc2ccccc2)cn1 ?
V1R ag counter: 2; OXTR potentiator: -3; OXTR ag: 1; zfTRPN1 agonist: 2; TRPML3 agonist: 1

Results for COc1cc(C(=O)Nc2cccc(S(=O)(=O)NCc3ccco3)c2)cc(OC)c1OC ?
V1R ag counter: 2; OXTR potentiator: 0; OXTR ag: 1

Results for CCCCCCOc1ccc(C(CC(N)=O)C(=O)O)cc1 (stereo not drawn) ?
V1R ag counter: 2; OXTR potentiator: -15; OXTR ag: 0; zfTRPN1 agonist: 0; TRPML3 agonist: 0

How did CN(c1ccccc1C(=O)Nc1ccc(S(=O)(=O)N2CCCCC2)cc1)S(C)(=O)=O do in these assays?
V1R ag counter: 0; OXTR potentiator: 11*; OXTR ag: 1; zfTRPN1 agonist: 2; TRPML3 agonist: 0; OXTR pot cf: -8

High-throughput results as filed in PubChem BioAssay.
